SMILES strings stand for the structures.

The series can be described thus: Toxicity liver stage against HepG2, at 10uM. The class given is cell-based. The following applies: human, HepG2-A16-CD81EGFP cells; read-out: INHIBITION
Also on record: test concentration 10 uM, cell line HepG2-A16-CD81EGFP. In short, it runs like this: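 Uninfected HepG2-A16-CD81EGFP cells, 3 × 10^3 per well, 1536-well, plated on prespotted compound at 10 μM final, parasite-free screening media added to match infected plates; puromycin 10 μM positive, DMSO 0.5% negative; run in parallel with 48 h PbLuc assay at 37 °C, 5% CO2; viability by CellTiter-Glo luminescence, normalized to controls.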
For `Cc1cccc2c1nc1n2[C@@H](CNC(=O)C2CCOCC2)COC1`, the cytotoxicity at 10 µM is -1.47%.

With `COc1ccc2c(c1)nc1n2[C@@H](CNCc2ccccc2)COC1`, the cytotoxicity at 10 µM is -0.201%.

As to `COCC(=O)N1CCN(C(=O)C2CCCCC2)[C@@H](C(=O)OC)C1`, the cytotoxicity at 10 µM was determined as 1.08%.

Take `COc1cnc(CSc2nnc(C)s2)cc1OCC(=O)NC1CCCC1`: the cytotoxicity at 10 µM is 3.43%.

`CCCC(O)CN1CC(C)(C)CN(C(=O)c2ccc(SC)cc2)CC1=O` (stereo unspecified): the cytotoxicity at 10 µM is -4%.

`CCS(=O)(=O)N1CCC(OC)c2ccccc2N(CC(=O)NC)C(=O)C1` (stereo unspecified): the cytotoxicity at 10 µM is -1.42%.

`CC(C)C[C@H](NC(=O)N1CCC(Cc2ccccc2)CC1)C(=O)O`: the cytotoxicity at 10 µM was -4.13%.

For `C[C@@H](O)CNC(=O)c1nc(CC(=O)Nc2ccccc2)no1`, the cytotoxicity at 10 µM came out at 7.49%.

Take `Cc1nn(C2CCS(=O)(=O)C2)c(O)c1Cc1ccc(Br)cc1` (stereo unspecified): the cytotoxicity at 10 µM was -41.6%.

In the case of `COc1ccc(N2CCN(C(=O)c3nc(Cl)sc3C(C)C)CC2)cc1`, the cytotoxicity at 10 µM was 3.17%.

For the compound `Cc1noc(C2CN(CC(=O)NCC3CCCO3)C2)n1` (stereo unspecified), the cytotoxicity at 10 µM was -2.56%.

Consider `O=C(c1ccsc1)N1CC(c2nc(-c3ccc[nH]c3=O)no2)C1`, for which the cytotoxicity at 10 µM was -7.39%.

For `COc1nn(C)cc1C(=O)N1CCC(c2nnc(-c3ccsc3)o2)CC1`, the cytotoxicity at 10 µM worked out at 8.08%.

Take `COC1(CNC(=O)c2ccc(Cl)c(Cl)c2)CCSC1` (stereo unspecified): the cytotoxicity at 10 µM amounted to 2.05%.

As to `Fc1cnc(N2CCO[C@H]3CN(CC4CCOC4)C[C@H]32)nc1` (stereo partly specified), the cytotoxicity at 10 µM worked out at 12.3%.

For `COC(=O)c1sc(C(F)(F)F)cc1OC`, the cytotoxicity at 10 µM came out at 4.69%.

On to `Cc1cccc(N(C)Cc2cc(=O)n3oc(C)cc3n2)c1`, for which the cytotoxicity at 10 µM was determined as 0.14%.

For `CC(C)c1cc(C(F)(F)F)n2nc(C3CCN(S(C)(=O)=O)C3)cc2n1` (stereo unspecified), the cytotoxicity at 10 µM was -1.14%.

`CC1=NOC2(CCN(Cc3c[nH]c4ccccc34)CC2)C1`: the cytotoxicity at 10 µM came out at 4.54%.

As to `Cc1nc(Cn2cnc3c(c(Br)nn3C)c2=O)cs1`, the cytotoxicity at 10 µM was 8.84%.

As for `Cc1cc(NC(=O)N2CCN(C)CC2C)n(Cc2ccccc2)n1` (stereo unspecified), the cytotoxicity at 10 µM is 11.4%.

As to `Cc1cc(C)n(C2CCCN(C(=O)CN(C)c3cnccn3)C2)n1` (stereo unspecified), the cytotoxicity at 10 µM was found to be 3.36%.

On to `CCCn1nnnc1COC(=O)C1Cc2cc(Cl)ccc2O1` (stereo unspecified), for which the cytotoxicity at 10 µM was -5.68%.

In the case of `Cc1ccc(CNC(=O)NCc2nccn2C)c(OC(C)(C)C)c1`, the cytotoxicity at 10 µM is 2.66%.

As for `CCOc1c(F)cccc1C(=O)N(CC)C(C)c1cccnc1` (stereo unspecified), the cytotoxicity at 10 µM is 11.8%.

Consider `CC(C)c1nc2n(n1)CC(NCc1cc3ccccc3o1)CC2` (stereo unspecified), for which the cytotoxicity at 10 µM is -3.61%.

In the case of `Cn1c(C2CC2)nc2c1CCN(Cc1nc3ccccc3s1)C2`, the cytotoxicity at 10 µM is -4.69%.

Regarding `COCCSCC(=O)NCc1ccc(N(C)C)nc1`, the cytotoxicity at 10 µM worked out at 9.15%.

As for `CCc1nc(C)c(C(C)N(C)CCc2ccccn2)s1` (stereo unspecified), the cytotoxicity at 10 µM was -6.51%.

In the case of `O=C1NCC(C(=O)N(Cc2ccc(C(F)(F)F)cc2)C2CC2)N1` (stereo unspecified), the cytotoxicity at 10 µM is 4.54%.

In the case of `Cc1oncc1C(=O)NCC(c1ccccc1Cl)N1CCOCC1` (stereo unspecified), the cytotoxicity at 10 µM was found to be 10.7%.

With `CC1(NC(=O)Cc2cccs2)CCS(=O)(=O)C1` (stereo unspecified), the cytotoxicity at 10 µM was determined as 8.39%.

For the compound `COCCn1nc(C(=O)N(C)Cc2ccc3ccccc3c2)ccc1=O`, the cytotoxicity at 10 µM was -131%.

Regarding `CCN(C(c1cccnc1)c1ccc2c(c1)CCC2)S(C)(=O)=O` (stereo unspecified), the cytotoxicity at 10 µM was 5.82%.

In the case of `CCN1CCC(NC(=O)NCC(O)c2ccc(Cl)c(F)c2)CC1` (stereo unspecified), the cytotoxicity at 10 µM is -3.82%.

In the case of `COc1ccc(-c2ccc(C(=O)NS(C)(=O)=O)c(F)c2)cc1`, the cytotoxicity at 10 µM was 5.7%.

`COc1cccc(CNC(C)c2ccc(-n3ccnc3)cc2)c1O` (stereo unspecified): the cytotoxicity at 10 µM is -47.4%.

In the case of `O=C(c1ncncc1Cl)N1CCC2(CCCC2)CC1`, the cytotoxicity at 10 µM was determined as 1.06%.

For `CC(C)(C)c1ccc(C2(C(=O)NCCCS(C)(=O)=O)CC2)cc1`, the cytotoxicity at 10 µM is -12.6%.

Regarding `COc1ccc(CNC(=O)C2(C#N)CCCC2)cc1`, the cytotoxicity at 10 µM is -17.7%.

Consider `COc1ccc(C2CCCCCN2S(=O)(=O)N(C)C)cc1` (stereo unspecified), for which the cytotoxicity at 10 µM was -9.87%.

Regarding `Cc1n[nH]c(C)c1C1CCCN1C(=O)NCC(=O)NC(C)(C)C` (stereo unspecified), the cytotoxicity at 10 µM was -11.7%.

As to `O=C(c1ccc[nH]1)N1CCc2nnc(Cn3cccn3)n2CC1`, the cytotoxicity at 10 µM is 5.62%.

As for `Cc1ncccc1NC(=O)[C@@H]1CCO[C@@H]2CCN(c3ccncn3)C[C@H]21`, the cytotoxicity at 10 µM worked out at 5.59%.

In the case of `COc1cc(N2CCC3(CC2)C(c2ccncc2)CC(=O)N3C)ncn1` (stereo unspecified), the cytotoxicity at 10 µM was -107%.

Turning to `Cn1cnc(-c2nc(C(=O)NCCN3CCOCC3)c3ccccn23)c1`, the cytotoxicity at 10 µM is -103%.

Consider `Cn1cc(CN2CCCC3(CCN(Cc4cccnc4)C3=O)C2)cn1` (stereo unspecified), for which the cytotoxicity at 10 µM is -3.99%.

Consider `CN(Cc1ccsc1)c1nc(-c2ccccn2)nc2c1CCNCC2`, for which the cytotoxicity at 10 µM is -6.18%.

Consider `CC(=O)N[C@@H]1CN(C(=O)c2ccncc2)C[C@H]1c1ccc(C)cc1`, for which the cytotoxicity at 10 µM worked out at 4.58%.

Regarding `Cc1cc(CN2CCC(C3CCN(Cc4cccnc4)CC3)C2)[nH]n1` (stereo unspecified), the cytotoxicity at 10 µM is 11%.

For the compound `CCc1ccccc1-c1cc(C)nc(N)n1`, the cytotoxicity at 10 µM is 1.12%.

For `CSc1cccc(CNC(=O)[C@H]2CNC[C@@H](C(=O)N3CCOCC3)C2)c1`, the cytotoxicity at 10 µM is -6.91%.

In the case of `Cc1cc2[nH]c(CN3CCOC(c4ccc(F)cc4)C3)cc(=O)n2n1` (stereo unspecified), the cytotoxicity at 10 µM is -4.89%.

As for `O=C(Nc1ccc(F)c(Cl)c1)N1CCCN([C@H]2COC[C@@H]2O)CC1`, the cytotoxicity at 10 µM is -40.7%.

As to `CC1=NOC(C(=O)N(C)CCCn2nc(C)cc2C)C1` (stereo unspecified), the cytotoxicity at 10 µM was found to be 3.53%.

As for `O=C(CCc1cc2n(n1)CCCN(C(=O)c1ccncc1)C2)NC1CC1`, the cytotoxicity at 10 µM turned out to be 12.2%.

In the case of `N[C@H]1CN(S(=O)(=O)N2CCCCCC2)C[C@@H]1c1ccccc1`, the cytotoxicity at 10 µM was 2.14%.

Turning to `Cc1ocnc1C(=O)N[C@H]1CN(CC2CCC2)C[C@@H]1C(C)C`, the cytotoxicity at 10 µM is -2.94%.

On to `FC(F)(F)C1CN(Cc2cccc(OCc3ccccn3)c2)CCO1` (stereo unspecified), for which the cytotoxicity at 10 µM was 1.48%.

For the compound `O=C1Nc2ccccc2C12CCCN(Cc1ccc3c(c1)OCCO3)C2` (stereo unspecified), the cytotoxicity at 10 µM came to 0.529%.

Consider `OCc1ccc(-c2nccn2CCC2=CCCCC2)o1`, for which the cytotoxicity at 10 µM amounted to 4.19%.

Take `Cc1cc(-c2ccncc2)ccc1OCC(N)=O`: the cytotoxicity at 10 µM came out at 18.1%.

With `COCCC1(CO)CCCN(C(=O)c2cccnc2OC)C1` (stereo unspecified), the cytotoxicity at 10 µM was -47.8%.

On to `CN(C)S(=O)(=O)N1CCN(c2ccnc(N3CCCCC3)n2)CC1`, for which the cytotoxicity at 10 µM was -1.48%.

As for `CC(C)(C)CN1CCCC2(CCN(C(=O)c3ccc(O)nc3)C2)C1` (stereo unspecified), the cytotoxicity at 10 µM is -0.937%.

In the case of `CC(C)Oc1cccc(C(=O)C2CCCN(C(=O)c3ncn[nH]3)C2)c1` (stereo unspecified), the cytotoxicity at 10 µM was -7.53%.

Turning to `COc1cccc(C(=O)N2CCN(Cc3nc(C(C)C)no3)CC2)c1`, the cytotoxicity at 10 µM was -18.7%.

`Cc1cc(NC(=O)CN2CCc3cncnc3C2)on1`: the cytotoxicity at 10 µM is -17.6%.

As to `COc1ncccc1NC(=O)C1CCOCC1`, the cytotoxicity at 10 µM is -29.8%.

As to `COc1ncccc1CNC(=O)Nc1cccnc1N1CCCC1`, the cytotoxicity at 10 µM is -10.4%.

In the case of `CN(Cc1noc(C2CC2)n1)C1CCN(CCc2cccs2)C1` (stereo unspecified), the cytotoxicity at 10 µM was -5.98%.

Turning to `OCC1CCCN1c1cc(NCc2ccsc2)ncn1` (stereo unspecified), the cytotoxicity at 10 µM amounted to 38.8%.

On to `CC(O)CN(CC(=O)NC1CCCCC1)c1ccccc1` (stereo unspecified), for which the cytotoxicity at 10 µM was -6.08%.

In the case of `COCCNC(=O)CN1CCN(c2nc(C)cs2)C(C)C1` (stereo unspecified), the cytotoxicity at 10 µM was -4.03%.

In the case of `Cc1nnc(C(C)N2CCN(Cc3ccc(C#N)cc3)CC2)o1` (stereo unspecified), the cytotoxicity at 10 µM was -12.2%.

For `NC(=O)c1ccc(S(=O)(=O)NC(=O)COc2ccc3c(c2)CCC3)cc1`, the cytotoxicity at 10 µM was -2.27%.

For `CC(C)N1CCN(C(=O)Nc2cnn(CC(N)=O)c2)CC1`, the cytotoxicity at 10 µM is -12.2%.

`Cc1cccc(C(=O)NC(CN2CCCC2=O)c2ccccc2)n1` (stereo unspecified): the cytotoxicity at 10 µM is -9.16%.

Take `CN(CC(=O)N1CCCC1Cn1cccn1)c1cnccn1` (stereo unspecified): the cytotoxicity at 10 µM was -5.1%.

Consider `O=C(c1cccc2c1OCO2)N1CCCC1c1noc(C2CC2)n1` (stereo unspecified), for which the cytotoxicity at 10 µM was -23.2%.

As for `O=C(CCSc1ccc(F)cc1)NS(=O)(=O)c1ccc2c(c1)OCCO2`, the cytotoxicity at 10 µM worked out at 2.36%.

Take `Cc1oncc1C(=O)N[C@@H]1CN(Cc2ccoc2)C[C@@H]2CCCO[C@@H]21`: the cytotoxicity at 10 µM was -108%.

For `CC(NCc1ccc(OCC(N)=O)cc1)c1ccc(Cl)cc1` (stereo unspecified), the cytotoxicity at 10 µM came out at 11.2%.

`c1coc(CN2CCC(c3ccc4c(c3)OCO4)CC2)c1`: the cytotoxicity at 10 µM was -1.55%.

As for `CNC(=O)C1Cn2ccnc2C2(CCN(Cc3cccnc3)CC2)O1` (stereo unspecified), the cytotoxicity at 10 µM was -3.37%.

In the case of `Clc1ccccc1CN1CCc2nc(C3CCCCN3)ncc2C1` (stereo unspecified), the cytotoxicity at 10 µM was -3.12%.

`Cn1cc(C(=O)N2CC[C@@H]3[C@@H]2CCN3Cc2cccc(F)c2)cn1`: the cytotoxicity at 10 µM is -2.21%.

With `Cc1csc(CN2CCC3(CC2)COC(COCC2CC2)C3)n1` (stereo unspecified), the cytotoxicity at 10 µM is -108%.

Consider `O=C(O)c1c(-c2cncnc2)ncc2c1CCN(CC1CCOC1)C2` (stereo unspecified), for which the cytotoxicity at 10 µM was -102%.

Regarding `COCC(=O)N1CCC2(CC1)C(=O)N(Cc1cccnc1)CCN2C`, the cytotoxicity at 10 µM turned out to be 0.964%.

Take `CCN1C(=O)CC(c2ccccc2)C12CCN(CC1CCOCC1)CC2` (stereo unspecified): the cytotoxicity at 10 µM was 3.06%.

For the compound `O=C1COC2(CCN(C(=O)c3ccco3)CC2)CN1Cc1cccnc1`, the cytotoxicity at 10 µM was determined as 7.2%.

Consider `c1ccc(OCc2nnc3n2CCN(CC2CCOCC2)C3)nc1`, for which the cytotoxicity at 10 µM is 1.65%.

Consider `c1cncc(N2CCOCC3(CCCN(c4nncs4)C3)C2)c1` (stereo unspecified), for which the cytotoxicity at 10 µM is -1.42%.

`Cc1nc(C)c(C(C)NCc2cnc(N3CCOCC3)nc2)s1` (stereo unspecified): the cytotoxicity at 10 µM was -4.76%.

Consider `COCCN1CCN(C=C2NN=C(c3occc3C)O2)CC1`, for which the cytotoxicity at 10 µM was -49.4%.

Source of the values: ChEMBL document CHEMBL4513216, “Probing the Open Global Health Chemical Diversity Library for Multistage-Active Starting Points for Next-Generation Antimalarials” (ACS Infect Dis, 2020).
